{"source": "ChEMBL document CHEMBL1123816", "about": "“Synthesis and antidepressant properties of novel 2-substituted 4,5-dihydro-1H-imidazole derivatives” (J Med Chem, 1987)", "key": {"[1]": {"test": "selectivity ratio (Alpha-1[3H]-prazosin/Alpha2[3H]-clonidine)"}, "Rattus norvegicus": {"tested_on": "Rattus norvegicus", "test": "Minimum effective dose required for inhibition of serotonin uptake was determined by PCA method in rat by peroral administration", "assay_type": "functional", "conditions": "po, read-out: MED", "in_short": "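Fasted male Sprague–Dawley rats (160–200 g) given test compound orally in water (10 mL/kg) 15 min before p-chloroamphetamine 3 mg/kg ip. Forebrain taken 3 h later, extracted in acidified butanol then heptane/0.1 N HCl. Serotonin in aqueous phase measured fluorometrically after o-phthalaldehyde condensation (excitation 360 nm). Minimum effective dose reported.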"}, "[2]": {"target": "T1, Adrenergic receptor alpha-1 (Rattus norvegicus, UniProt P15823+P23944+P43140)", "T1 sequence (P15823 whole entry)": "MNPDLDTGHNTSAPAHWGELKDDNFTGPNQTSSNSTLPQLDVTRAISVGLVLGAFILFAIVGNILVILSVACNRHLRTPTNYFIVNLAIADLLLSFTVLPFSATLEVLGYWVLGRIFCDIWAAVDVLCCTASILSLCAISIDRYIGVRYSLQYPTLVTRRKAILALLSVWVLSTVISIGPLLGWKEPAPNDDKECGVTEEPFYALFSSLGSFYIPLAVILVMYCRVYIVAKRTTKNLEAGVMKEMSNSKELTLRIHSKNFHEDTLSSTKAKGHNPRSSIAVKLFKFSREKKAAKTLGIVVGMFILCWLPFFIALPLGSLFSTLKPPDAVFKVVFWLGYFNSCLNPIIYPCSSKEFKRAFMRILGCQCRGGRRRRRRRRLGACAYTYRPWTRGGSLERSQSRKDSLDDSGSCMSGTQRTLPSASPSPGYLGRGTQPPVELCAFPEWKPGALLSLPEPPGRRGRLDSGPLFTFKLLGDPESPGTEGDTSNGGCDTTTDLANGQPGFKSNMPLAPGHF", "T1 sequence (P23944 whole entry)": "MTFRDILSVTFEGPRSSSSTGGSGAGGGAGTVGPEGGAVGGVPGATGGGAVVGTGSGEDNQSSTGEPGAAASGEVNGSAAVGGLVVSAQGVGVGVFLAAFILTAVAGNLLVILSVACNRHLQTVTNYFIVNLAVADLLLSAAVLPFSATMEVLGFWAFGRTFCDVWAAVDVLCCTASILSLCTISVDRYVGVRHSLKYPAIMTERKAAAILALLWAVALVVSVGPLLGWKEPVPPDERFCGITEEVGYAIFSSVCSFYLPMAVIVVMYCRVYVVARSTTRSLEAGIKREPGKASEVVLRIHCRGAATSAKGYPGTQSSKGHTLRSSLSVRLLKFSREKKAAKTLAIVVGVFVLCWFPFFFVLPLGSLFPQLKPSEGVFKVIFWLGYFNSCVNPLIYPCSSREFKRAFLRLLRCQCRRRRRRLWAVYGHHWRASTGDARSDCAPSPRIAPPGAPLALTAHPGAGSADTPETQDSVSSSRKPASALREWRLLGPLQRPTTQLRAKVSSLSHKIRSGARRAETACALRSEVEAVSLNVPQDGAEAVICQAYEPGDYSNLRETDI", "T1 sequence (P43140 whole entry)": "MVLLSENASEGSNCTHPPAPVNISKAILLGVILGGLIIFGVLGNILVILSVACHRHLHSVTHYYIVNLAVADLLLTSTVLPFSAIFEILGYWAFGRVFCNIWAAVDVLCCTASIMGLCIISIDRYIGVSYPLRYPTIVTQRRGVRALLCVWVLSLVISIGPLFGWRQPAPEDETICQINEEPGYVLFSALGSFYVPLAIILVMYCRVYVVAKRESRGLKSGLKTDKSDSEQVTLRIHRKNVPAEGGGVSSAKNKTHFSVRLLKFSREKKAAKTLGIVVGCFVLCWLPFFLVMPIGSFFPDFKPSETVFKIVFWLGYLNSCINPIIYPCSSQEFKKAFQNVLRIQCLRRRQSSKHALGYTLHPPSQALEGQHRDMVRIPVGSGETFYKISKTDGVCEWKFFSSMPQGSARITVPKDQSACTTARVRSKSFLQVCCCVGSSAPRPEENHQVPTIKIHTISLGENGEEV", "test": "Ability to displace [3H]prazosin from alpha-1 adrenergic receptor in rat brain homogenates in vitro", "assay_type": "tissue-based", "in_short": "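Rat brain cortex membranes in 50 mM Tris pH 7.7, washed at 48000g, final resuspension 150 volumes. Incubated with 0.03 nM [3H]prazosin and graded test concentrations for 90 min at 25 °C. Unlabeled phentolamine (10 μM) defined nonspecific binding. Filtered on GF/B, scintillation counted. Triplicate assays; IC50 from logit plot converted to apparent Ki via Cheng–Prusoff.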"}}, "data": [{"smiles": "CC1=C(CC2=NCCN2)CCc2ccccc21.Cl", "values": [{"measurement": "Selectivity ratio", "setting": "[1]", "value": 12.3}, {"measurement": "minimal effective dose", "setting": "Rattus norvegicus", "value": 30, "unit": "mg/kg"}, {"measurement": "Ki", "setting": "[2]", "value": 0.148, "unit": "µM"}]}, {"smiles": "C1=C(CC2=NCCN2)CCc2ccccc21.Cl", "note": "[NAPAMEZOLE HYDROCHLORIDE]", "values": [{"measurement": "Ratio", "setting": "[1]", "value": 3.4}, {"measurement": "minimal effective dose", "setting": "Rattus norvegicus", "value": 30, "unit": "mg/kg"}, {"measurement": "Ki", "setting": "[2]", "value": 0.078, "unit": "µM"}]}]}
